# 14-3-3 Bad PPI: disrupts binding of bovine 14-3-3 zeta to phospho-Bad peptide | P63103 | TR-FRET 14-3-3zeta/Dy647-pBad peptide displacement, 1 h | inhibition, % at 21.7 µM | 220,000 compounds, 0.71% hits | AID 781;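 active = inhibition above about 70%, limit read from the data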
# Hck-Nef inh: human Hck-Nef kinase inhibition. P08631. inhibition, % at 20 µM. AID 463187. 220,000 compounds, 0.68% hits. Recombinant Hck-YEEI plus Nef, Z-Lyte FRET kinase assay;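 active = Hck-Nef kinase inhibition above about 50%, limit read from the data; inactive = inhibition below that limit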
# Target sequence (P08631 whole entry, looked up): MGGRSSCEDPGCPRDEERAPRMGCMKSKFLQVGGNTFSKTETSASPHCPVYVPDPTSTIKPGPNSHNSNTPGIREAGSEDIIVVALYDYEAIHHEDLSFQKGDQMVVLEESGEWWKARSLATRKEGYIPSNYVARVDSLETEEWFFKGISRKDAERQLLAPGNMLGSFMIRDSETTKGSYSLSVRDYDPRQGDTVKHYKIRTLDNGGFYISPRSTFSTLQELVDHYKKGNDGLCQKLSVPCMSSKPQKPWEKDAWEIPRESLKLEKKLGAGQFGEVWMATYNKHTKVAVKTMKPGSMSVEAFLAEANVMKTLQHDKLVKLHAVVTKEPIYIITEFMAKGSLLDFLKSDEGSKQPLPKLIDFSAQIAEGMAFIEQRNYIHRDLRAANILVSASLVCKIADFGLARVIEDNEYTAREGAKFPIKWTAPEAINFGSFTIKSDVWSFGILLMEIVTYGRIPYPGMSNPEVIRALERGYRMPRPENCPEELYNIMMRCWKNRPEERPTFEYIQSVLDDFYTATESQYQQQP
# Tb hexokinase: blocks Trypanosoma brucei hexokinase 1 activity; inhibition, % at 10 µM; 220,000 compounds, 0.11% hits; recombinant TbHK1, G6PDH-coupled NADH A340; AID 1430;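 active = inhibition of 50% or more in the single-dose primary screen; inactive = inhibition below 50%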
# RanGTP-Imp inh: disruptors of Ran-importin-beta complex formation – biochemical, FRET, CFP-Ran, YFP-importin-beta, homogeneous, primary screen | AID 2216 | cell-free CFP-Ran/YFP-importin-beta FRET ratio | inhibition, % (concentration not given with the values) | 300,000 compounds, 1.1% hits;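 active = more than half of the replicate wells show a fall in the fluorescence ratio signal beyond about 16%, limit read from the data, passing the limit was not always enough; inconclusive = exactly half of the replicate wells pass the set limit; inactive = fewer than half of replicates pass the limit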
# Runt-SMMHC FRET: Runt domain-CBFb-SMMHC interaction inhibition; Q01196+Q13951; Cerulean-Runt/Venus-CBFb-SMMHC FRET ratio 530/480, 1 h; inhibition, % at 20 µM; 220,000 compounds, 0.74% hits;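 active = mean inhibition across duplicate retests at 20 µM reaching about 50%, limit read from the data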;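 note: inhibitors lower the FRET ratio by blocking Runt binding to CBFb-SMMHC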
# Runt-CBFb FRET: Runt domain-CBFb interaction inhibition | Q01196+Q13951 | Cerulean-Runt/Venus-CBFb FRET ratio 530/480, 1 h | inhibition, % at 20 µM | 220,000 compounds, 0.46% hits | AID 1496;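 active = inhibition over about 50% at 20 µM in the single-dose screen, limit read from the data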
#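 Schedule: protein complex preformed 1 h, compound exposure 1 h, room temperature, dark; test system: Cerulean-labeled Runt domain protein; amount: 100 nM per protein; buffer or medium: Tris 50 mM pH 7.5, KCl, K2SO4, 0.01% BSA; read-out: loss of energy transfer signal; detection: FRET fluorescence; controls: 5 µM unlabeled CBFb as full-inhibition high control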
# Numbers stand for hits; . = inactive; ? = inconclusive; / = no result shown; [ ] = remark or other dose. Most compounds without a hit are left out; they make up all but 2.2% or so of the library.
SMILES,14-3-3 Bad PPI,Hck-Nef inh,Tb hexokinase,RanGTP-Imp inh,Runt-SMMHC FRET,Runt-CBFb FRET
CCCN1C(=O)C2(OCCO2)c2cc(Cl)ccc21,/,/,/,.,/,/
O=C(CSc1nnc(C2CC2)n1CC1CCCO1)Nc1ccc(Cl)cc1 (stereo not given),/,/,/,.,/,/
Cc1cccn2c(=O)c3cc(C(=O)NCCN4CCOCC4)c(=N)n(Cc4ccc(F)cc4)c3nc12,/,/,/,162,/,/
Cc1cccc(N2C(=O)CCC2=O)n1,.,.,.,.,.,.
CCOC(=O)C(Cc1c[nH]c2ccccc12)NC(=O)c1ccccc1Br (stereo not given),/,/,/,.,/,/
CCCCCC#CCC#CCC#CCC#CCCCC(=O)O,89,76,.,.,.,.
O=c1c2c([N+](=O)[O-])cc([N+](=O)[O-])cc2sn1-c1ccc(Br)cc1,.,.,92,/,.,.
CN(c1ccc(C(=O)N2CCN(Cc3ccccc3)CC2)cc1)S(=O)(=O)c1ccc(Cl)cc1,/,/,/,.,/,/
COc1ccccc1N1CCN(C2CCN(C(=O)c3cc(OC)c(OC)c(OC)c3)CC2)CC1,79.0,.,.,.,.,.
Cc1ccc2[nH]c3c(c2c1)CN(C)CC3,74.5,.,.,.,.,.
Cc1c2n(c3ccccc13)CC/C2=N\O,.,.,.,.,.,.
CC(C)OC(=O)CC(=O)CSc1nc2c(cc1C#N)CCCCCC2,.,.,.,.,78,.
COc1cc(OC)c2c(c1)O/C(=C\c1ccccc1)C2=O,/,/,/,.,/,/
COCCCn1c(C(=O)NCCN2CCOCC2)cc2c(=O)n3ccccc3nc21,/,/,/,.,/,/
N#C/C(=C\c1ccc(-c2ccc(C(=O)O)cc2)o1)C(=O)Nc1ccc(F)cc1,/,/,/,.,/,/
CN(C)C(=O)CCSc1nnc(-c2ccco2)o1,.,.,.,?,.,.
Cc1nn(C)cc1CN(C)C(=O)c1cc(-c2ccccc2)nc2ccc(Br)cc12,.,.,.,.,.,.
Cc1ccc2nc3c(cc2c1)c(C)nn3-c1ccccc1,/,/,/,61,/,/
Nc1ccc2c(c1)OC1(CCCCC1)O2,100,.,.,.,.,.
N#CC1(C#N)CC(C=O)=C(N)C1(C#N)CC(=O)c1ccc(F)cc1 (stereo not given),.,.,.,33,51,.
CCC(=O)N(CCC(c1ccc(C)cc1)c1ccco1)Cc1ccco1 (stereo not given),.,.,.,.,.,.
O=C(O)c1cc(-c2ccc(/C=C3\NC(=O)N(c4ccc(Cl)cc4)C3=O)o2)ccc1Cl,.,.,.,.,81.1,.
CCC(C)(C)NC(=O)CN(C(=O)CNS(=O)(=O)c1ccc(F)cc1)c1ccc2c(c1)OCCO2,/,/,/,.,/,/
CC1(C)CC2(C)OC(=N)C1(C#N)C2(C#N)C#N (stereo not given),.,.,.,.,.,.
CCN(CC)CCCOc1nc(C)nc2c1oc1ccccc12,77.2,.,.,/,.,.
SMILES,14-3-3 Bad PPI,Hck-Nef inh,Tb hexokinase,RanGTP-Imp inh,Runt-SMMHC FRET,Runt-CBFb FRET
CC1CC(C)CN(C(=O)C(NS(=O)(=O)c2ccc(Br)s2)c2ccccc2)C1 (stereo not given),.,.,.,.,.,.
N#C/C(=C\c1c(N2CCCCC2)nc2ccccn2c1=O)C(=O)NCc1ccco1,.,.,.,.,.,65
O=C1CCCC/C1=C/Nc1cccc(C(F)(F)F)c1,93,.,.,.,.,.
CN1CCN(CCCNC(=O)c2ccc(/C=C3\Sc4ccccc4N(Cc4ccc(F)cc4)C3=O)cc2)CC1,74,.,.,.,.,.
Cc1ccc2nc(-c3cccc(S(=O)(=O)N4CC(C)OC(C)C4)c3)cn2c1 (stereo not given),/,/,/,.,/,/
CCCN(CCC)S(=O)(=O)c1ccc(C)cc1,/,/,/,.,/,/
COCC(=O)N1CCCN(c2nc3c(C)cccc3cc2C#N)CC1,.,.,.,57,.,.
CC1(C)CC(=O)C=C(Nc2ccc(F)c(Cl)c2)C1,/,/,/,.,/,/
CC1(C)CC(=O)C=C(Nc2ccc(F)cc2F)C1,.,.,.,35.2,.,.
CSc1c(C#N)c(N)nc2sc(C(=O)c3ccc(Cl)c(Cl)c3)c(N)c12,.,.,.,.,.,.
O=C(NCc1ccco1)/C(=C\C=C\c1ccccc1)NC(=O)c1ccccc1Br,.,.,.,.,.,.
CCOc1ccc2c(C)c(Cl)c(=O)oc2c1,.,.,.,.,.,.
NS(=O)(=O)c1ccc(N/N=C/c2ccccn2)c([N+](=O)[O-])c1,.,.,.,.,.,.

# Bioassay records as filed in PubChem.
